The source of these data is ChEMBL document CHEMBL1140799, “Novel heterocycle-substituted pyrimidines as inhibitors of NF-kappaB transcription regulation related to TNF-alpha cytokine release” (Bioorg Med Chem Lett, 2008).

The structures appear in SMILES notation. The source made the active and inactive calls. No cut-off for these calls is given here.

Assay [1] is described as follows: (§1) Inhibition of AP1-mediated transcriptional activation in human Jurkat cells. In kind it is cell-based.
Assay [2] deals with Glycogen synthase kinase-3 beta (Homo sapiens, UniProt P49841). The experiment in a line: Inhibition of GSK3-beta.
The nature of assay [3]: (§2) Inhibition of NF-kappaB-mediated transcriptional activation in human A549 cells. In kind it is cell-based.
Assay [4] concerns Mus musculus. Briefly: Inhibition of LPS-induced TNFalpha release in BALB/c mouse at 50 mg/kg. In kind it is functional. An outline of the steps: (§3)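 Oral dosing of BALB/c mice 30 min before LPS challenge (0.1 mg/kg ip). Serum TNF-α determined 90 min after LPS. BIRB796 (p38 MAP kinase inhibitor) served as reference compound.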
The test system of the next assay is Jurkat. Described as §1. In kind it is cell-based.
Assay [5] concerns Mus musculus. The experiment in a line: Inhibition of LPS-induced TNFalpha release in BALB/c mouse at 300 mg/kg relative to […]. Format: functional. An outline of the steps:
as §3

The subject of a further assay is THP-1. The experiment in a line: Inhibition of LPS-induced TNFalpha production in human THP1 cells. In kind it is functional, cell-based. An outline of the steps: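 THP-1 monocytes seeded at 1 × 10⁶ cells/mL in 1% FCS medium and left overnight. Compound pretreatment for 1 h, then LPS stimulation for 24 h. TNF-α in supernatants measured by sandwich ELISA. IC50 is the mean of n = 3 repeat experiments, SD given.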

For another assay, the system named is A549. Described as §2. In kind it is cell-based.

Turning to `COCCn1cc(-c2ccnc(Nc3ccccc3)n2)c2cccnc21`, the IC50 in assay [1] was 11400 nM; in assay [2], 1050 nM; in assay [3], 5600 nM.
For the compound `COc1cccc(Nc2nccc(C3=C(c4ccccc4)NN4C=CC=CC34)n2)c1` (configuration not stated), the IC50 in assay [1] turned out to be 1600 nM; in assay [2], 30 nM; in assay [3], 1900 nM.
In the case of `Cc1ccc(-n2nc(C(C)(C)C)cc2NC(=O)Nc2ccc(OCCN3CCOCC3)c3ccccc23)cc1` [DORAMAPIMOD], in the assay on Mus musculus [4], the inhibition in vivo at 50 mg/kg turned out to be 93%.
`Cc1ccc(Cl)cc1Nc1nccc(C2=CNN3C=CC=CC23)n1` (configuration not stated): the IC50 in assay [1] came out at 4900 nM; in assay [2], 10600 nM; in assay [3], 4300 nM.
`O=C(Nc1n[nH]c2nc(N3CCN(S(=O)(=O)c4ccccc4C(F)(F)F)CC3)c(F)cc12)C1CC1`: the result (in the assay with Jurkat; in assay [2]) was inactive. Moreover, the half-inhibitory concentration (IC50) in assay [3] was 9400 nM.
On to `COc1cccc(Nc2nccc(C3=CNN4C=CC=CC34)n2)c1` (configuration not stated), for which the IC50 is 1800 nM in assay [1], 100 nM in assay [2] and 1000 nM in assay [3].
As for `O=C(Nc1n[nH]c2nc(N3CCN(C(=O)c4ccc(F)cc4F)CC3)c(F)cc12)C1CC1`, the result (with Jurkat; in assay [2]) was inactive. In addition, the IC50 in assay [3] was 19300 nM.
In the case of `COCCn1cc(-c2ccnc(Nc3cccc(OC)c3)n2)c2cccnc21`, the result with Jurkat was inactive. Moreover, the inhibition in vivo at 300 mg/kg with Mus musculus [5] stood at 89%. Further, the IC50 in assay [2] is 2200 nM; in assay [3] it was 1400 nM; in the assay with THP-1 it was 990 nM.
Regarding `C1=CC2C(c3ccnc(Nc4ccccc4)n3)=C(c3ccccc3)NN2C=C1` (configuration not stated), the figures for the IC50 in assay [1], in assay [2] and in assay [3] were 700 nM, 60 nM and 1700 nM, respectively.
With `COc1ccccc1N1CCN(c2nc3[nH]nc(NC(=O)C4CC4)c3cc2F)CC1`, the outcome (in the assay on Jurkat; in assay [2]; in the assay with THP-1) was inactive. Moreover, in assay [3], the IC50 turned out to be 10900 nM.
For the compound `COCCn1cc(-c2ccnc(Nc3cccc(OC)c3)n2)c2ccccc21`, the outcome with Jurkat was inactive. Also, the results for the IC50 in assay [2] and in assay [3] were 140 nM and 7800 nM, respectively.
Regarding `C1=CC2C(c3ccnc(Nc4ccccc4)n3)=CNN2C=C1` (configuration not stated), the IC50 stood at 900 nM in assay [1], 150 nM in assay [2], 600 nM in assay [3] and 140 nM in the assay on THP-1.
Consider `COc1ccccc1C(=O)N1CCN(c2nc3[nH]nc(NC(=O)C4CC4)c3cc2F)CC1`, for which the outcome (in the assay with Jurkat; in assay [2]) was inactive. Also, half-maximal inhibition in assay [3] (IC50) required 13100 nM.
Consider `O=C(Nc1n[nH]c2nc(N3CCNCC3)c(F)cc12)C1CC1`, for which the result (with Jurkat; in assay [2]; with A549) was inactive.
Turning to `COCCn1cc(-c2ccnc(Nc3ccccc3)n2)c2ccccc21`, the outcome in the assay on Jurkat was inactive. The IC50 turned out to be 320 nM in assay [2] and 10400 nM in assay [3].

What is called IC50 is the concentration that inhibits the measured activity by half. The low end stands for greater potency in that assay, the high end for weaker potency in that assay. For orientation: inhibition in vivo means how much of the control response was suppressed. Low values mean a response near the control, high ones a response far below the control.
